ChEMBL document CHEMBL4257570, “Discovery and optimization of a novel series of pyrazolyltetrahydropyran N-type calcium channel (Cav 2.2) blockers for the treatment of pain” (Bioorg Med Chem Lett, 2018)
Activity calls are given as the source filed them.

What was measured:
[1] = target: Voltage-gated inwardly rectifying potassium channel KCNH2 (Homo sapiens, UniProt Q12809); assay: Inhibition of human ERG
[2] = Half life in rat at 1.2 mg/kg, iv; format: ADME, organism-based; conditions: in vivo
In short: (§1)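 Rat PK: oral and intravenous dosing of the same compound in 20% hydroxypropyl-β-cyclodextrin, at 10.0/2.0 or 6.0/1.2 mg/kg po/iv.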

[3] = system: Rattus norvegicus; assay: Antiinflammatory activity in rat model of complete Freund's adjuvant-induced inflammatory pain assessed as reduction in thermal hyperalgesia by measuring radiant heat latency at 30 mg/kg, po measured after 30 mins post dose; format: functional, organism-based
In short: (§2)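 CFA rats were confirmed thermally hypersensitive by radiant heat latency (75% cut-off) on test day. They were then dosed p.o. at 2.5 mL/kg with 30 mg/kg in 10% NMP/20% Solutol, or vehicle alone. Paw withdrawal latency to radiant heat was read at 30, 60, 120, 180 and 300 min post-dose. One-way ANOVA with Dunnett's post test.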

[4] = Oral bioavailability in rat at 6 mg/kg; format: ADME, organism-based; conditions: in vivo; in short: as §1
[5] = Volume of distribution at steady state in rat at 6 mg/kg, po or 1.2 mg/kg, iv; format: ADME, organism-based; conditions: in vivo, read-out: Vdss; in short: as §1
[6] = Plasma concentration in rat model of complete Freund's adjuvant-induced inflammatory pain at 30 mg/kg, po after 1 hr; format: ADME, organism-based
In short: (§3)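 In separate studies, drug levels in plasma, brain and spinal cord were measured in rats after a 30 mg/kg p.o. dose, sampled at 1 h or 2 h.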

[7] = Cmax in rat at 6 mg/kg, po; format: ADME, organism-based; parameters: dose 6 mg/kg, route oral; conditions: in vivo; in short: as §1
[8] = target: L-type calcium channel (Homo sapiens, UniProt O60840+Q01668+Q13698+Q13936); assay: Inhibition of L-type calcium channel (unknown origin) at 1 uM relative to control; format: protein assay
[9] = Drug uptake in spinal cord of rat model of complete Freund's adjuvant-induced inflammatory pain at 30 mg/kg, po after 1 hr; format: ADME, organism-based; conditions: read-out: Drug uptake; in short: as §3
[10] = Drug uptake in brain of rat model of complete Freund's adjuvant-induced inflammatory pain at 30 mg/kg, po after 1 hr; format: ADME, organism-based; conditions: read-out: Drug uptake; in short: as §3
[11] = system: Rattus norvegicus; assay: Antiinflammatory activity in rat model of complete Freund's adjuvant-induced inflammatory pain assessed as reduction in thermal hyperalgesia by measuring radiant heat latency at 30 mg/kg, po measured after 180 mins post dose; format: functional, organism-based; in short: as §2
[12] = Clearance in rat at 6 mg/kg, po or 1.2 mg/kg, iv; format: ADME, organism-based; conditions: in vivo; in short: as §1
[13] = AUClast in rat at 6 mg/kg, po; format: ADME, organism-based; parameters: dose 6 mg/kg, route oral, time 0 - last; conditions: in vivo; in short: as §1
[14] = target: T1, Voltage-dependent N-type calcium channel subunit alpha-1B (Homo sapiens, UniProt Q00975); assay: Inhibition of high frequency stimulation-induced Cav2.2 (unknown origin) expressed in HEK293 cells at -80 mV holding membrane potential by automated patch clamp assay; format: cell-based
Target sequence in this assay (Q00975 whole entry): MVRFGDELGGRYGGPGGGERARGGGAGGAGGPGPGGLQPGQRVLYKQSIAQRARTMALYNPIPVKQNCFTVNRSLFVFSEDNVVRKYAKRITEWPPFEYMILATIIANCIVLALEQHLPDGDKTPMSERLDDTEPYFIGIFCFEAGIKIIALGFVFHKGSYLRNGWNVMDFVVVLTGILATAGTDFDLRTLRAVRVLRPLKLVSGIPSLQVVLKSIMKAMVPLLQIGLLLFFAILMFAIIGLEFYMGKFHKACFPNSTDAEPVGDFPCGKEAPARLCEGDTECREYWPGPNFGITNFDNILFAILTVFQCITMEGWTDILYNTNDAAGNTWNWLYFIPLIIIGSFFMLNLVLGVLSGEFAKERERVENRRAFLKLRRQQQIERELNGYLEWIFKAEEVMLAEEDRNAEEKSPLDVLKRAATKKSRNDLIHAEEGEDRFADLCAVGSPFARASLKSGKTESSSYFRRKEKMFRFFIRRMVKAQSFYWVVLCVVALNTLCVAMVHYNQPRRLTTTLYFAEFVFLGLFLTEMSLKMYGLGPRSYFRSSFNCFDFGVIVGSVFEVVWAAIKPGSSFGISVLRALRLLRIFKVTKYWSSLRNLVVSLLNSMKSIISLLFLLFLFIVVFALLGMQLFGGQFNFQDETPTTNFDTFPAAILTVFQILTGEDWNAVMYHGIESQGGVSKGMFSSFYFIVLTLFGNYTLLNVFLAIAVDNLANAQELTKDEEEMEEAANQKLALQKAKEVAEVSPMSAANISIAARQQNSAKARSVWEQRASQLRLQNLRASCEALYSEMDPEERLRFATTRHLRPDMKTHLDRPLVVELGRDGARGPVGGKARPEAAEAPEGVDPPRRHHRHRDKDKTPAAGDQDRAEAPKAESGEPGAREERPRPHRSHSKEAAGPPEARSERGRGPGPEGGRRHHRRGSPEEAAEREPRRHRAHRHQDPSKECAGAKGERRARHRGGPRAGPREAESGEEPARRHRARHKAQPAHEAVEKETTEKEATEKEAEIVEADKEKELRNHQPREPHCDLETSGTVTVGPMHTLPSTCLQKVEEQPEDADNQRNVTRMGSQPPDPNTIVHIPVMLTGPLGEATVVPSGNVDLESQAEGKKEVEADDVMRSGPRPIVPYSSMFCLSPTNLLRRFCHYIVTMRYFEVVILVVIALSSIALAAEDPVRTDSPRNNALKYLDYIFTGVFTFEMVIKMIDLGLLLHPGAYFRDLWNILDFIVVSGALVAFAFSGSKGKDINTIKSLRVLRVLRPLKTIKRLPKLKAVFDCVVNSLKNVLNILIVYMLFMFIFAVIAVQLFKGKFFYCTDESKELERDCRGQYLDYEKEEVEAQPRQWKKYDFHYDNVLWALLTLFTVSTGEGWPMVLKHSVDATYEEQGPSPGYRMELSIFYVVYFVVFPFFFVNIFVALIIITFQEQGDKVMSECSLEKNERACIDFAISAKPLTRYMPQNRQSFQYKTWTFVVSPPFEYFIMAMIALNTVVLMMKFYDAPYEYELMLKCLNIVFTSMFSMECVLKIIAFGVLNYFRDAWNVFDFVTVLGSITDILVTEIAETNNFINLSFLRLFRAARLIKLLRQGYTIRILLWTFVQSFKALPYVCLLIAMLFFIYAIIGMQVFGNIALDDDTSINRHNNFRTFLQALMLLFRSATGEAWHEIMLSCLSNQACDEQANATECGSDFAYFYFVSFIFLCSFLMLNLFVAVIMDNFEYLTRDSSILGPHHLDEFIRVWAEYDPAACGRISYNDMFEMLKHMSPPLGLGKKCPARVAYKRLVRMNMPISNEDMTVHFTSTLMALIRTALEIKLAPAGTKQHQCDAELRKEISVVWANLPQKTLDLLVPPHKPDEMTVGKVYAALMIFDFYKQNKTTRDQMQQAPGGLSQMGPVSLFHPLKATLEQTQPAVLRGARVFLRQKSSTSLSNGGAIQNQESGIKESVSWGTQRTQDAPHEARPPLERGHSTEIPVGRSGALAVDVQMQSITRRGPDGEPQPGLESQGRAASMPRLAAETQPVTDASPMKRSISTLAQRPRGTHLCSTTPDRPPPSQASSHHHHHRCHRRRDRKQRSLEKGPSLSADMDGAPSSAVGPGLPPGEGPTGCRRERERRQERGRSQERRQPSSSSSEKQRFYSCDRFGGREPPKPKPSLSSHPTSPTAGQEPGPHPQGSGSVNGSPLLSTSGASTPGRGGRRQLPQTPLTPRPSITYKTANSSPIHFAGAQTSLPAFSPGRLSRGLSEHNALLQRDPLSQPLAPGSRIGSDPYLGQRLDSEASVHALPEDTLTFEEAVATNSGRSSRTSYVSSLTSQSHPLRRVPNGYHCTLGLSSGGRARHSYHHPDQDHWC

[15] = target: T1, Voltage-dependent N-type calcium channel subunit alpha-1B; assay: Inhibition of Cav2.2 (unknown origin) expressed in HEK293 cells assessed as decrease in KCl depolarization-induced Ca2+ influx measured for 5 mins by fluorescence based FDSS assay; format: cell-based
Target sequence in this assay (Q00975 whole entry): as above

[16] = target: T1, Voltage-dependent N-type calcium channel subunit alpha-1B; assay: Inhibition of low frequency stimulation-induced Cav2.2 (unknown origin) expressed in HEK293 cells at -80 mV holding membrane potential by automated patch clamp assay; format: cell-based
Target sequence in this assay (Q00975 whole entry): as above

[17] = Metabolic stability of rat liver microsomes assessed as parent compound remaining after 10 mins; format: ADME, microsome; conditions: read-out: Stability
[18] = Metabolic stability of human liver microsomes assessed as parent compound remaining after 10 mins; format: ADME, microsome; conditions: read-out: Stability
[19] = target: T1, Voltage-dependent N-type calcium channel subunit alpha-1B; assay: Inhibition of high frequency stimulation-induced Cav2.2 (unknown origin) expressed in HEK293 cells at 5 uM at -80 mV holding membrane potential by automated patch clamp assay relative to control; format: cell-based
In short: (§4)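 Automated whole-cell patch clamp (QPatch-HT) on HEK293 cells stably expressing Cav2.2. Each trial was the 4th train at each drug concentration. 60 μM CdCl2 set the 0% level, and vehicle-treated cells were used to correct for rundown.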
Target sequence in this assay (Q00975 whole entry, looked up): as the sequence (Q00975 whole entry) above

[20] = target: T1, Voltage-dependent N-type calcium channel subunit alpha-1B; assay: Inhibition of low frequency stimulation-induced Cav2.2 (unknown origin) expressed in HEK293 cells at 5 uM at -80 mV holding membrane potential by automated patch clamp assay relative to control; format: cell-based; in short: as §4
Target sequence in this assay (Q00975 whole entry, looked up): as the sequence (Q00975 whole entry) above

[21] = Plasma concentration in rat model of complete Freund's adjuvant-induced inflammatory painat 30 mg/kg, po after 2 hrs; format: ADME, organism-based; in short: as §3
[22] = Cmax in rat at 10 mg/kg, po; format: ADME, organism-based; parameters: dose 10 mg/kg, route oral; conditions: in vivo; in short: as §1
[23] = Clearance in rat at 10 mg/kg, po or 2 mg/kg, iv; format: ADME, organism-based; conditions: in vivo; in short: as §1
[24] = Drug uptake in brain of rat model of complete Freund's adjuvant-induced inflammatory pain at 30 mg/kg, po after 2 hrs; format: ADME, organism-based; conditions: read-out: Drug uptake; in short: as §3
[25] = Oral bioavailability in rat at 10 mg/kg; format: ADME, organism-based; conditions: in vivo; in short: as §1
[26] = Volume of distribution at steady state in rat at 10 mg/kg, po or 2 mg/kg, iv; format: ADME, organism-based; conditions: in vivo, read-out: Vdss; in short: as §1
[27] = system: Rattus norvegicus; assay: Antinociceptive activity in Sprague-Dawley rat model of CCI-induced neuropathic pain assessed as reduction in acetone-induced nocifensive response at 30 mg/kg, po measured after 3 hrs relative to control; format: functional
In short: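 CCI rats were given 30 mg/kg p.o. in 10% Solutol/20% HP-β-CD, or vehicle. Cold allodynia was scored as brisk hindpaw withdrawal to acetone applied to the affected paw, over five applications, before dosing and hourly for 3 h. Percent inhibition is relative to the time-zero responses. Two-way repeated-measures ANOVA with Bonferroni test.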

[28] = Half life in rat at 2 mg/kg, iv; format: ADME, organism-based; conditions: in vivo; in short: as §1
[29] = AUClast in rat at 10 mg/kg, po; format: ADME, organism-based; parameters: dose 10 mg/kg, time 0 - last, route oral; conditions: in vivo; in short: as §1

Chain of Voltage-gated inwardly rectifying potassium channel KCNH2 (Q12809 whole entry): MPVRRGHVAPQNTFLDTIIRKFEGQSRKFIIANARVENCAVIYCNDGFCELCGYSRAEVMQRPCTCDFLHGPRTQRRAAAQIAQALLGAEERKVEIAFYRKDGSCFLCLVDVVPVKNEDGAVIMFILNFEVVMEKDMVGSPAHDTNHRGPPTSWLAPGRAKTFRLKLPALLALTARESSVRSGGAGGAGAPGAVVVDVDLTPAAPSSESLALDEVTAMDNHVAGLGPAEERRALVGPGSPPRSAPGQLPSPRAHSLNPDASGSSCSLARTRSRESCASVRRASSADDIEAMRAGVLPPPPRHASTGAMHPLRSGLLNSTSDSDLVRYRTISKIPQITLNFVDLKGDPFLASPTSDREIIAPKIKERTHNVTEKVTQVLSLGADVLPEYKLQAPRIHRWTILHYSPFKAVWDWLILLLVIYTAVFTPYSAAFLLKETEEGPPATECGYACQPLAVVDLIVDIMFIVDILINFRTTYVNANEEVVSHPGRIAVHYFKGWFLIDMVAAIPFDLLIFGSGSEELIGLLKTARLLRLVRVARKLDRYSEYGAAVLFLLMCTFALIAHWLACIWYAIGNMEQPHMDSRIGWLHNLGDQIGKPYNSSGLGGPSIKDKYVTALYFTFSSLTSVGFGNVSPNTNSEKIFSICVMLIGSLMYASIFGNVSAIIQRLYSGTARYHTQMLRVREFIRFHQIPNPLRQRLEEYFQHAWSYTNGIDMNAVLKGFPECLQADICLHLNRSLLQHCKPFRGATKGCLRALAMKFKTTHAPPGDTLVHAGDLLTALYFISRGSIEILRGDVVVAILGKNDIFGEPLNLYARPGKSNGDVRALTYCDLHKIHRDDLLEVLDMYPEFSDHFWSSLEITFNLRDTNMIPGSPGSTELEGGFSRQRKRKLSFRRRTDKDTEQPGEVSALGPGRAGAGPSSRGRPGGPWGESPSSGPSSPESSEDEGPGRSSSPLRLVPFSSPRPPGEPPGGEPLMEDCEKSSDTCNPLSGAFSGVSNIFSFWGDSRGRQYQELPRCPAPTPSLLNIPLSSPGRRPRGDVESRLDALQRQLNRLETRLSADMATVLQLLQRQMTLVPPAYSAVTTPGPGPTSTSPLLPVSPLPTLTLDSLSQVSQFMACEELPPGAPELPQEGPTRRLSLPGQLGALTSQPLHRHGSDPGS

Row | Compound | IC50 [14] [nM] | IC50 [15] [nM] | IC50 [16] [nM] | remaining at 10 min [17] [%] | remaining at 10 min [18] [%] | also measured
1 | COc1ccccc1-n1nc(C2CC(C)(C)OC(C)(C)C2)cc1-c1csc(Cl)c1 | 28 | 6 | 62 |  |  | IC50 [1]: 26000 nM; half-life [2]: 10.2 h; Activity [3]: Active; bioavailability [4]: 49%; Vd [5]: 10.2 L/kg; concentration at 1 h [6]: 1100 nM; Cmax [7]: 369 ng/mL; inhibition at 1 µM [8]: 12%; concentration at 1 h [9]: 1900 nM; concentration at 1 h [10]: 2200 nM; Activity [11]: inactive; clearance [12]: 15.9 mL/min/kg; AUC(0-t) [13]: 2660 ng·h/mL
2 | COCCCc1cc(-c2ccc(Cl)cc2)n(-c2ccccc2OC)n1 |  |  |  | 4 | 58 | inhibition [19]: 50%; inhibition [20]: 50%
3 | COc1ccccc1-n1nc(C2CCOCC2)cc1-c1ccc(Cl)cc1 |  | 30 |  | 8 | 75 | 
4 | COc1ccccc1-n1nc(C2CCOC(C)(C)C2)cc1-c1ccc(Cl)cc1 (stereo not given) | 55 | 2 | 150 | 21 | 98 | 
5 | COc1ccccc1-n1nc([C@@H]2CCO[C@@H](C(C)C)C2)cc1-c1ccc(Cl)cc1 (relative stereo) |  | 20 |  | 14 | 26 | 
6 | COc1ccccc1-n1nc(C2CC(C)(C)OC(C)(C)C2)cc1-c1ccnc(Cl)c1 | 250 |  | 740 |  |  | 
7 | COc1ccccc1-n1nc(C2C[C@H](C)O[C@@H](C)C2)cc1-c1ccc(Cl)cc1 (relative stereo) |  | 2 |  | 14 | 40 | 
8 | COc1ccccc1-n1nc([C@@H]2CCO[C@H](C(C)C)C2)cc1-c1ccc(Cl)cc1 (relative stereo) |  | 7 |  | 21 | 66 | 
9 | COc1ccccc1-n1nc([C@H]2C[C@@H](C)O[C@@H](C)C2)cc1-c1ccc(Cl)cc1 | 12 | 3 | 91 | 18 | 64 | 
10 | COc1ccccc1-n1nc(C2=CC(C)(C)OC(C)(C)C2)cc1-c1ccc(Cl)cc1 |  | 3 |  | 37 | 96 | 

Continued, in another order:

Row | IC50 [14] [nM] | IC50 [15] [nM] | IC50 [16] [nM] | remaining at 10 min [17] [%] | remaining at 10 min [18] [%] | Compound | also measured
11 | 44 | 5 | 200 |  |  | CCOc1ccc(-c2cc(C3CC(C)(C)OC(C)(C)C3)nn2-c2ccccc2OC)cn1 | 
12 | 29 | 2 | 61 |  |  | CCOc1ccc(-c2cc(C3CC(C)(C)OC(C)(C)C3)nn2-c2ccccc2OC)cc1 | 
13 | 85 | 1 | 130 |  |  | COc1ccccc1-n1nc(C2CC(C)(C)OC(C)(C)C2)cc1-c1ccc(C#N)cc1 | 
14 | 16 | 1 | 24 | 96 | 97 | COc1ccccc1-n1nc(C2CC(C)(C)OC(C)(C)C2)cc1-c1ccc(Cl)cc1 | IC50 [1]: 20000 nM; Activity [3]: Active; concentration at 2 h [21]: 700 nM; Cmax [22]: 127 ng/mL; clearance [23]: 37 mL/min/kg; concentration at 2 h [24]: 1200 nM; inhibition at 1 µM [8]: 0%; bioavailability [25]: 36%; Activity [11]: inactive; Vd [26]: 33.3 L/kg; inhibition in vivo at 30 mg/kg [27]: 51%; half-life [28]: 15.4 h; AUC(0-t) [29]: 1500 ng·h/mL
15 |  | 6 |  |  |  | COc1ccccc1-n1nc(C2CC(C)(C)OC(C)(C)C2)cc1-c1ccc(C)nc1 | 
16 |  | 12 |  |  |  | CC1(C)CC(c2cc(-c3ccc(Cl)cc3)n(-c3ccccn3)n2)CC(C)(C)O1 | 
17 | 100 | 1 | 590 |  |  | CCN(CC)c1ccccc1-n1nc(C2CC(C)(C)OC(C)(C)C2)cc1-c1ccc(Cl)cc1 | 
18 |  | 7 |  |  |  | CC1(C)CC(c2cc(-c3ccc(Cl)cc3)n(-c3ccncc3)n2)CC(C)(C)O1 | 
